Data set [1] has as its system RAW264.7. The experiment in a line: Antiinflammatory activity in mouse RAW264.7 cells assessed as inhibition of LPS-induced NO production after 18 hrs by Griess assay. In kind it is functional, cell-based. Conditions: RAW264.7, 18 h. The procedure, abridged: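 RAW264.7 murine macrophages (DMEM, 10% FBS, pen-strep, 37 °C, 5% CO2) seeded 6 × 10^4 cells/well for 18 h. Compound added with 1 μg/mL LPS for 18 h. Supernatant nitrite read with Griess reagent (10 min, OD 540 nm). Inhibition relative to DMSO-only control. L-NMMA as positive control. IC50 is mean ± SD of three independent experiments.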

Data set [2] deals with RAW264.7. The experiment in a line: Cytotoxicity against LPS-induced mouse RAW264.7 cells assessed as reduction in cell viability at 6.25 uM after 18 hrs by MTT assay. In kind it is cell-based. To be noted: raw264.7, 18 h. The procedure, abridged:
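RAW264.7 cells were seeded at 5 × 10^3/well for 18 h, then exposed to compound at various concentrations with or without LPS (1.0 μg/mL) for 18 h. MTT (5 mg/mL, 20 μL) added for 4 h. Formazan dissolved in DMSO and read at 570 nm. Viability is relative to the DMSO-only control, set as 100%.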

The subject of data set [3] is RAW264.7. As to the kind of experiment: Inhibition of JNK phosphorylation in LPS-induced mouse RAW264.7 cells at 1.25 to 5 uM incubated with compound for 1 hr followed by LPS stimulation measured after 4 hrs by Western blot analysis. The format is cell-based. The procedure, abridged: (§1)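 Western blot of MAPK phosphorylation in RAW264.7 cells. Cells pretreated with or without compound (1.25, 2.5, 5.0 μM) for 1 h, then LPS (0.1 μg/mL) for 4 h. Lysed in 1% RIPA, BCA protein assay, SDS-PAGE, PVDF, milk block 2 h at 25 °C, primary antibody 12 h at 4 °C, then secondary at room temperature.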

Data set [4] deals with RAW264.7. As to the kind of experiment: Downregulation of iNOS in LPS-induced mouse RAW264.7 cells at 2.5 uM by Western blot analysis. The format is functional, cell-based. The procedure, abridged:
(§2)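 Western blot in RAW264.7 cells treated with compound under LPS (1 μg/mL) stimulation. Cells lysed in 1% RIPA and protein quantified by BCA. SDS-PAGE, PVDF transfer, 5% skim milk block for 2 h at 25 °C, primary antibody 12 h at 4 °C, then secondary at room temperature.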

The test system of data set [5] is RAW264.7. As to the kind of experiment: Downregulation of COX-2 in LPS-induced mouse RAW264.7 cells at 2.5 uM by Western blot analysis. In kind it is functional, cell-based. The procedure, abridged: as §2
For data set [6], the system named is RAW264.7. As to the kind of experiment: Inhibition of ERK phosphorylation in LPS-induced mouse RAW264.7 cells at 1.25 to 5 uM incubated with compound for 1 hr followed by LPS stimulation measured after 4 hrs by Western blot analysis. The format is cell-based. The procedure, abridged: as §1
Data set [7] concerns RAW264.7. As to the kind of experiment: Downregulation of total NF-kappaB level in LPS-induced mouse RAW264.7 cells at 1.25 to 5 uM by Western blot analysis. In kind it is functional, cell-based. The method in brief: as §2
The target of data set [8] is MAP kinase p38 (Mus musculus) (UniProt P47811+O08911+Q9WUI1+Q9Z1B7). As to the kind of experiment: Inhibition of p38 phosphorylation in LPS-induced mouse RAW264.7 cells at 1.25 to 5 uM incubated with compound for 1 hr followed by LPS stimulation measured after 4 hrs by Western blot analysis. In kind it is cell-based. The procedure, abridged:
as §1

For data set [9], the target named is Transcription factor p65 (Mus musculus) (UniProt Q04207). The experiment in a line: Inhibition of LPS-induced NF-kB p65 nuclear translocation in mouse RAW264.7 cells at 1.25 to 5 uM by Western blot analysis. The format is cell-based. The procedure, abridged:
as §2

The test system of data set [10] is RAW264.7. As to the kind of experiment: Inhibition of NF-kappaB in LPS-induced mouse RAW264.7 cells assessed as decrease in STAT3 phosphorylation at 1.25 to 5 uM by Western blot analysis. The format is cell-based. The procedure, abridged: as §2

Molecules are shown by their SMILES. Activity calls are given as the source filed them. The calls are words filed in the database; no cut-off is given here. A value given as a limit tells only on which side of the number the result lay.

Transcription factor p65 (Mus musculus), sequence (Q04207 whole entry): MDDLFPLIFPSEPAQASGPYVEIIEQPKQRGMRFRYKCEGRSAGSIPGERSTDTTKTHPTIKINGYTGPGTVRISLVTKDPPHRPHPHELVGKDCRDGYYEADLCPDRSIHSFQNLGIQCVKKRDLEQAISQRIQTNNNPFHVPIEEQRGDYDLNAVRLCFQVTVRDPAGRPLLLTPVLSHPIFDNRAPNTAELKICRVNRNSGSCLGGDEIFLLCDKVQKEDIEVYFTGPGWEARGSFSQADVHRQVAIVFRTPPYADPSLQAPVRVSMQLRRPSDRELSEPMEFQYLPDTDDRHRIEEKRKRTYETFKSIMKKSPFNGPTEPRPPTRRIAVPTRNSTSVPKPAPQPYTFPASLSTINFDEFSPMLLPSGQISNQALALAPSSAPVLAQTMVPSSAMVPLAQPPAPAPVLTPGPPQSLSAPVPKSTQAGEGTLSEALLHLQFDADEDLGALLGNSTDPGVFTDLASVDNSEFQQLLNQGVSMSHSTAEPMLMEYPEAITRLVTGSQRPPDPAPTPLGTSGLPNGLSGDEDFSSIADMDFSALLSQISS

For the compound `C=C1C(=O)O[C@H]2[C@H]1C[C@@H](OC(=O)/C(C)=C/C)[C@@](C)(O)[C@@]13O[C@@H]1[C@@H]1O[C@]1(C)[C@H]23`, the half-maximal inhibitory concentration (IC50) with RAW264.7 [1] stood at 3.9 µM.

In the case of `C=C1C(=O)O[C@H]2[C@@H]1[C@@H](OC(=O)C=C(C)C)C[C@@](C)(O)[C@@]13C=C[C@@](C)(OO1)[C@H]23`, in the data set on RAW264.7 [1], the IC50 is 7.2 µM.

Take `C=C(C)C(=O)O[C@@H]1C[C@H]2C(=C)C(=O)O[C@@H]2[C@H]2[C@](C)(O)[C@@H](Cl)[C@@H]3O[C@@]32[C@]1(C)O`: the IC50 in the data set on RAW264.7 [1] turned out to be 9.7 µM.

For the compound `C=C1C(=O)O[C@H]2[C@H]1CC[C@@](C)(O)[C@]13C=C[C@](C)([C@@H]21)[C@]1(C3)C(=O)O[C@H]2[C@H]1CC[C@@](C)(O)[C@]13O[C@H]1[C@@H](O)[C@@](C)(O)[C@H]23`, the half-maximal inhibitory concentration (IC50) in the data set with RAW264.7 [1] is > 50 µM.

With `CNC(=N)NCCC[C@H](N)C(=O)O` [TILARGININE], the IC50 in the data set with RAW264.7 [1] is 25.8 µM.

In the case of `C=C1C(=O)O[C@H]2[C@H]1C[C@@H](OC(=O)/C(C)=C\C)[C@@](C)(O)[C@]13O[C@H]1[C@@H](O)[C@@](C)(O)[C@H]23`, the IC50 in the data set with RAW264.7 [1] worked out at 7.1 µM.

With `C=C1C(=O)O[C@H]2[C@@H]1[C@@H](OC(=O)/C(C)=C/C)C[C@@](C)(O)[C@@]13C=C[C@@](C)(OO1)[C@H]23`, the IC50 in the data set with RAW264.7 [1] turned out to be 3.4 µM.

Take `C=C1C(=O)O[C@H]2[C@H]1C[C@@H](OC(=O)/C(C)=C\C)[C@@](C)(O)[C@]13O[C@H]1[C@H]1O[C@@]1(C)[C@H]23`: the IC50 with RAW264.7 [1] amounted to 4 µM.

As to `C=C1C(=O)O[C@H]2[C@H]1CC[C@@](C)(O)[C@]13C=C[C@](C)([C@@H]21)[C@]1(C3)C(=O)O[C@H]2[C@H]1CC[C@@](C)(O)[C@]13O[C@H]1[C@@H](O)[C@](C)(O)[C@H]23`, in the data set on RAW264.7 [1], the half-inhibitory concentration (IC50) was > 50 µM.

On to `C=C1C(=O)O[C@H]2[C@H]1C[C@@H](OC(=O)C=C(C)C)[C@@](C)(O)[C@@]13O[C@@H]1[C@@H]1O[C@]1(C)[C@H]23`, for which the IC50 in the data set on RAW264.7 [1] was 4.8 µM.

Consider `C=C1C(=O)O[C@H]2[C@H]1CC[C@@](C)(O)[C@]13O[C@H]1[C@@H](O)[C@](C)(O)[C@H]23`, for which the IC50 in the data set with RAW264.7 [1] amounted to 21.5 µM.

Regarding `C=C1C(=O)O[C@H]2[C@H]1C[C@@H](OC(=O)/C(C)=C\C)[C@@](C)(O)[C@@]13O[C@@H]1[C@@H]1O[C@]1(C)[C@H]23`, the Activity result with RAW264.7 [2] is listed as “Non-Toxic”. Also, the inhibition result (with RAW264.7 [3]; in the data set on RAW264.7 [6]; in [8]; in [9]; in the data set with RAW264.7 [10]) was “Active” in each case. For the same compound, in the data set on RAW264.7 [1], the IC50 amounted to 1.4 µM. Moreover, the result with RAW264.7 [4], with RAW264.7 [5] and in the data set on RAW264.7 [7] was Active.

Take `C=C1C(=O)O[C@H]2[C@H]1C[C@@H](OC(=O)/C(C)=C/C)[C@@](C)(O)[C@]13O[C@H]1[C@H]1O[C@@]1(C)[C@H]23`: the half-maximal inhibitory concentration (IC50) in the data set with RAW264.7 [1] was 6.3 µM.

The record behind these values is ChEMBL document CHEMBL4138290, “Highly Oxidized Guaianolide Sesquiterpenoids with Potential Anti-inflammatory Activity from Chrysanthemum indicum” (J Nat Prod, 2018).
